SR-BI DiI inh: inhibitors of SR-BI mediated HDL lipid uptake, primary screen, ldlA[mSR-BI] cells, fluorescence, single point | Scavenger receptor class B member 1 (Mus musculus), Q61009 | ldlA[mSR-BI] CHO cells, DiI-HDL uptake fluorescence, 3 h | inhibition, % at 12.5 µM | 0.96% of 320,000 active;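 active = mean replicate inhibition of at least 70% and a set share of replicates each scoring 70 or more; inconclusive = meets just one of the two criteria; inactive = fails both criteria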;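 also: 0% = median of neutral control wells and 100% = median of positive control wells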
CAL PDZ FP-1: untagged CAL PDZ binding inhibitors, primary screen, biochemical, fluorescence polarization, HTS | Golgi-associated PDZ and coiled-coil motif-containing protein (Homo sapiens), Q9HD26 | purified CAL PDZ, TMR-peptide fluorescence polarization, 1 h | inhibition, % at 24.9 µM | 0.92% of 300,000 active | AID 602252, 2012;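 active = mean inhibition of at least 30% with at least half of replicates also reaching 30%; inconclusive = no clear call, values can overlap the other calls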;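 also: 0% = DMSO neutral control and 100% = excess unlabeled competitor peptide PRC23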
ATG4B inhibitor: ATG4B protease inhibitors, primary screen, biochemical, fluorescence, uHTS; Cysteine protease ATG4B (Homo sapiens), Q9Y4P1; ATG4B cleavage of LC3-PLA2, NBD-HPC fluorescence, 1 h; inhibition, % at 8.33 µM; 0.51% of 340,000 active; in the data active = inhibition above about 40%
Target sequence (Q9Y4P1 whole entry, looked up): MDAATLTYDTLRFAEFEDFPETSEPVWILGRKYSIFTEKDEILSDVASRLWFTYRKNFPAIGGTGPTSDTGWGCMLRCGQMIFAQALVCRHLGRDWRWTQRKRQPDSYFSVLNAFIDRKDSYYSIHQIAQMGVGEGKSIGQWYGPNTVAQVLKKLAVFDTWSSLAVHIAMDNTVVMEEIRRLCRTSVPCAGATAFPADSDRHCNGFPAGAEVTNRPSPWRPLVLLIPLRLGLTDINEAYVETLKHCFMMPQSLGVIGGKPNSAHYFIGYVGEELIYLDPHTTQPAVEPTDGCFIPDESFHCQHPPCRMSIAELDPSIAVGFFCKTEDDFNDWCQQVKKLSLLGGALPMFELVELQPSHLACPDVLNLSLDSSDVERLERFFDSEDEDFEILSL
CAL PDZ FP-2: CAL PDZ peptide-binding inhibitors, primary screen, biochemical, fluorescence polarization, Cer-tagged CAL PDZ, HTS; Golgi-associated PDZ and coiled-coil motif-containing protein (Homo sapiens), Q9HD26; purified CAL PDZ, TMR-peptide fluorescence polarization, 1 h; inhibition, % at 20 µM; 0.02% of 330,000 active;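 active = highest replicate inhibition of at least 40%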;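 also: plate controls were DMSO neutral control wells for no effect and unlabeled competitor peptide control wells for full effect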
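material = purified tagged CAL PDZ domain construct (CerCALP) | compound dosing = 20 µM, one dose | times = 1 h at RT | measured by = fluorescence polarization from S- and P-plane intensities, G-factor corrected | read-out = inhibition from polarization loss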
SR-BI DiI-HDL act: activators of SR-BI mediated DiI-HDL uptake, primary screen, ldlA[mSR-BI] CHO cells, DiI fluorescence; activation, % at 12.5 µM; AID 504775, 2011; 3 h; 100 = double the neutral-control signal; 0.096% of 320,000 active;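 active = mean replicate activation of at least 60% and every replicate at or above 60%; inconclusive = mean or all-replicate condition met, but not both; inactive = mean below 60% and not all replicates reaching 60%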;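 also: 0% = median plate neutral-control signal and 100% = twice that signal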
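Test system: SR-BI-overexpressing, LDLR-lacking CHO cells. Measured by: DiI fluorescence, bottom read. Medium: Ham's F12 with 0.5% BSA, HEPES 25 mM, pH 7.4. Timing: 3 h uptake period with compound, 37 °C.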
* marks the source's active call; other numbers are inactive results; ? = inconclusive; . = not tested or not shown; + = active, no number. Hits are enriched below; roughly 2.3% of the tested compounds scored in any of these assays.

SMILES	SR-BI DiI inh	CAL PDZ FP-1	ATG4B inhibitor	CAL PDZ FP-2	SR-BI DiI-HDL act
Cc1cccc(C)c1NC(=O)c1cn(-c2ccccc2)nc1-c1ccccc1	10.3	-2.9	29.9	0.7	-10.3
COc1ccc(N(CC(=O)NCc2cccs2)S(=O)(=O)c2ccc(F)cc2)cc1	3.6	-5.2	-12.5	0.3	-3.6
CC(C)CNC(=O)C(=O)NCCCN1CCOCC1	-21.5	-0.9	-8.9	-1.5	21.5
NNC(=O)c1cc2c(N3CCC(Cc4ccccc4)CC3)ncnc2s1	79.9*	-6.4	-5.5	-1.6	-79.9
CCc1ccc(NC(=O)C2CCCN2S(=O)(=O)c2ccc3c(c2)C(C)(C)C(=O)N3C)cc1 (stereo not given)	64.8	2.1	0.3	-0.4	-64.8
COc1cc(NC(=O)c2ccc3c(c2)OCCO3)ccc1NC(=O)c1cccs1	73.9*	-4.8	-23.2	0.0	-73.9
Cc1ccc(S(C)(=O)=O)cc1C(=O)Nc1cccc(S(=O)(=O)N2CCCCCC2)c1	80.5*	.	-7.2	0.4	-80.5
O=C(Nc1ccccc1)c1ccccc1OCc1ccc(F)cc1	74.1*	1.3	-2.5	-1.5	-74.1
N#C/C(=C\c1ccncc1)c1nc2ccccc2o1	.	.	-1.3	.	.
O=C(c1ccc(NS(=O)(=O)c2ccccc2)cc1)N1CCN(c2ccccc2)CC1	-0.5	.	-7.7	0.0	0.5
CN(C)/C=C/C(=O)c1ccccc1OCc1cnc(Cl)s1	-0.8	.	-5.2	-1.3	0.8
COc1ccc(C(=O)NCC(=O)OCc2cccc(Br)c2)cc1	9.2	1.4	-1.2	-1.2	-9.2
COc1ccc(OC)c(-c2csc(NC(=O)C3CSC4(C)CCC(=O)N34)n2)c1 (stereo not given)	82.3*	-1.4	-5.7	-1.1	-82.3
CN(C)CCCn1c2c(c(SCC(=O)Nc3cccc4ccccc34)nc1=O)CCCC2	-10.7	48.8*	4.7	-3.0	10.7
O=C(c1ccc(OC2CCN(C/C=C/c3ccccc3)CC2)cc1)N1CCCCC1	67.7	36.7*	4.0	13.5	-67.7
CCOc1cc2c(C#N)c(N3CCNCC3)nc(N)c2c(N)n1	-3.1	70.4*	-1.9	0.4	3.1
O=C(O)c1ccccc1CSc1nnnn1-c1ccccc1	-8.3	80.7*	-0.7	.	8.3
Cc1ccsc1C(=O)OCC(=O)c1cc(C)n(C)c1C	6.4	1.0	12.0	0.6	-6.4
CCOC(=O)c1[nH]ncc1CN1CCN(Cc2ccccc2)C(CCO)C1 (stereo not given)	.	30.4*	-6.5	-1.3	.
COCCNC(=O)c1cc2c(-c3ccc(Cl)cc3)nn(C)c2s1	87.5*	-3.0	-9.6	-4.1	-87.5
C=CCN(C(=O)c1ccc(Cl)cc1)c1ccccc1C(=O)NCC(=O)O	-7.5	.	4.2	0.4	7.5
COc1ccccc1-n1cnnc1SC(C)C(=O)NCC1CCCO1 (stereo not given)	-9.8	.	-1.0	-0.9	9.8
COc1ccc(CC(=O)NCC2CCCN(Cc3ccc(OC(F)(F)F)cc3)C2)cc1 (stereo not given)	-10.7	63.4*	-3.2	-4.0	10.7
Cc1sc(NC(=O)c2cccs2)nc1-c1ccccc1	59.0	-21.5	32.9	-2.9	-59.0
CCCCOc1ccccc1NC(=O)CC1SC(=NCC)N(CC)C1=O (stereo not given)	83.6*	-1.6	1.4	-1.2	-83.6
SMILES	SR-BI DiI inh	CAL PDZ FP-1	ATG4B inhibitor	CAL PDZ FP-2	SR-BI DiI-HDL act
COc1ccc(C(=O)Nc2ccccc2N2CCCCC2)cc1[N+](=O)[O-]	77.5*	-3.5	12.6	-2.2	-77.5
Cc1cccc(NC(=O)CSc2nnc([C@H](C)NC(=O)OC(C)(C)C)o2)c1C	38.6	8.4	2.5	-1.3	-38.6
O=C1CCCC(=O)C1=Cc1c[nH]c2ccccc12	-7.8	70.1*	-8.9	-0.7	15.0
O=C(Cn1[nH]c(=O)c2ccccc2c1=O)OCC(=O)N1CCc2ccccc2C1	-12.3	.	-2.6	-1.6	12.3
CCN(CC)c1ccc(/C=N/NC(=O)c2ccoc2C)c(O)c1	100.1*	-8.3	-0.2	-0.2	-100.1
CC1=C(c2ccccc2)C=NNCC1=O	.	0.7	-0.3	-0.2	.
COc1ccc(CC(=O)N/N=C(\C)CC(=O)Nc2ccc3c(c2)OCCO3)cc1OC	.	44.1*	0.0	-3.4	.
CC(=O)Nc1ccc(C(=O)OCC(=O)NC(=O)NC2CCCCC2)cc1	-4.1	86.4*	-12.7	-1.1	4.1
COc1ccc(NC(=O)CN2CCN(CC(=O)Nc3cc(OC)cc(OC)c3)CC2)cc1	40.4	.	-5.7	0.3	-40.4
Cc1ccc(/C=N/OC(=O)c2nn(C)cc2Cl)cc1	-10.9	-6.7	-3.2	.	10.9
Cc1ccccc1N(C(=O)c1snc(C(N)=O)c1N)C(C)C(=O)NC1CCCCC1 (stereo not given)	82.5*	-3.5	15.0	-1.6	-82.5
CCN(CC)c1ccc(/C=N/NC(=O)c2nnn(-c3nonc3N)c2C(C)C)c(O)c1	132.6*	-0.1	6.0	-0.8	-132.6
O=C(c1ccc(-c2cccc([N+](=O)[O-])c2)o1)N1CCN(c2ccc([N+](=O)[O-])cc2)CC1	71.1*	0.8	-7.8	-1.5	-71.1
CCN(CC)C(=O)CN1C(=O)/C(=C/c2ccccc2)SC1=S	10.3	43.7*	-6.7	0.6	-10.3
CC1(C)CC(CCNC(=O)CCl)(c2ccccc2)CCO1 (stereo not given)	.	-0.6	-9.6	-2.0	.
CC1CCC(NC(=O)c2cccc(S(=O)(=O)NCc3ccccc3)c2)CC1 (stereo not given)	20.8	-5.2	-9.6	-2.0	-20.8
COc1ccc(NC(=O)c2ccc3[nH]c(C)c(C)c3c2)c(OC)c1	109.4*	-3.0	5.3	-3.3	-109.4
COCCn1c(N)c(Sc2ccccc2[N+](=O)[O-])c(=O)[nH]c1=O	-16.4	-0.4	9.6	0.3	16.4
O=Cc1c(N2CCN(c3ccccc3)CC2)nc2ccccn2c1=O	-11.6	-0.6	1.4	-1.4	11.6
CCCCCCC(=O)Nc1nc(C)c(-c2csc(Nc3ccccc3OC)n2)s1	79.6*	-3.1	-5.4	-0.4	-79.6
COc1ccc(-c2csc(Nc3ccc(S(N)(=O)=O)cc3)n2)cc1	-107.9	0.1	-0.3	0.9	107.9*

Screening results as filed in PubChem.
